Measurements from different studies.
Each line is one published result; the experiments were not run side by side.

SMILES	cell line	test	setting	IC50
CC(C)(C)SCCCC1=CC2C=CC=CC1C2C1CCCCC1=O (stereo not shown)	U-937	cell growth or viability, flow cytometry	–	61 nM
Cc1oc2cc(OC(=O)c3ccco3)ccc2c(=O)c1-c1ccccc1	human Neutrophil	cell migration, inhibitor	–	880 nM
CCc1c2c(nc3ccc(O)cc13)-c1cc3c(c(=O)n1C2)COC(=O)[C@]3(O)CC	HCCLM3	cell growth or viability, MTT	72 h	3080 nM
Cc1cc(=O)oc2ccc(-c3cc(-c4ccccc4)nc(N)n3)c(O)c12	KB	cell growth or viability, MTT	72 h	> 128 µg/mL
COc1cc(OC)c(/C=C/S(=O)(=O)Nc2ccc(OC)c(N)c2)c(OC)c1	RF48	cell growth or viability, trypan blue	96 h	4 nM
COc1ccc(-c2cc(-c3ccc4oc(=O)cc(C)c4c3O)nc(N)n2)cc1	KB	cell growth or viability, MTT	72 h	> 128 µg/mL
O=C(N/N=C/c1c(O)ccc2ccccc12)c1cc(-c2ccc3ccccc3c2)n[nH]1	UACC-903	cell growth or viability, MTS	48 h	10900 nM
N=C(N)c1ccc(OCCCCCOc2ccc(C(=N)N)cc2)cc1	J774	cell growth or viability, resazurin	48 h	23800 nM
COc1cc(Nc2nccc(-c3cnn4nc(OC)ccc34)n2)cc(C(F)(F)F)c1	NCI-H1703	cell growth or viability, ATP luminescence	–	220 nM
COc1cc(O)c(CC=C(C)C)c(O)c1C(=O)/C=C/c1ccc(O)cc1	J774	cell growth or viability, resazurin	48 h	60800 nM
CCOC(=O)Oc1ccc2c(=O)c(-c3ccccc3OC)c(C(F)(F)F)oc2c1	human Neutrophil	cell migration, inhibitor	–	1000 nM
CC(C)C[C@H](NC(=O)[C@H](Cc1ccccc1)NC(=O)c1cnccn1)B(O)O	EFO-27	cell growth or viability, ATP luminescence	–	21 nM
Cc1cc(=O)oc2ccc(-c3cc(-c4ccc(Br)cc4)nc(N)n3)c(O)c12	KB	cell growth or viability, MTT	72 h	> 128 µg/mL
Oc1ccc(Nc2nc(-c3ccc(Cl)cc3)cs2)cc1	UACC-903	cell growth or viability, MTS	24 h	> 100000 nM
N#CCCC1=CC2C=CC=CC1C2C1CCCCC1=O (stereo not shown)	U-937	cell growth or viability, flow cytometry	–	81 nM
Cc1cc(=O)oc2ccc(-c3cc(-c4cccc([N+](=O)[O-])c4)nc(N)n3)c(O)c12	KB	cell growth or viability, MTT	72 h	63.6 µg/mL
O=C(Oc1ccc2c(=O)c(-c3ccccc3)c(C(F)(F)F)oc2c1)c1cccs1	human Neutrophil	cell migration, inhibitor	–	640 nM
CC[C@@H](C)[C@H](N)C(=O)N1Cc2ccccc2C1	U-937	cell growth or viability, ATP luminescence	48 h	> 60000 nM
COc1ccc(C=CC(=O)c2ccc(F)cc2)cc1OC	J774	cell growth or viability, MTT	24 h	100 µg/mL
COc1ccccc1-c1c(C(F)(F)F)oc2cc(OC(=O)C(C)C)ccc2c1=O	human Neutrophil	cell migration, inhibitor	–	200 nM
N#CCCCC1=CC2C=CC=CC1C2C1CCCCC1=O (stereo not shown)	U-937	cell growth or viability, flow cytometry	–	74 nM
Cc1oc2cc(OC(=O)c3ccco3)ccc2c(=O)c1-c1nc2ccccc2n1C	human Neutrophil	cell migration, inhibitor	–	410 nM
Cl.Oc1cccc2c1[nH]c1c(C3=CC4(O)CC/C=C\CCCCN5CCC3C3(CC6/C=C\CCCCN6C43)C5)nccc12 (single isomer, unassigned; (+))	KB	cell growth or viability, neutral red	48 h	0.69 µg/mL
O=C1CCCCC1C1C2C=CC=CC1C(C1CC1)=C2 (stereo not shown)	U-937	cell growth or viability, flow cytometry	–	41 nM
COc1ccccc1-c1c(C)oc2cc(OC(=O)c3cccs3)ccc2c1=O	human Neutrophil	cell migration, inhibitor	–	320 nM
COc1ccc(-c2cncc(N[C@@H](C)c3cccc(NC(=O)c4cncc(C)c4)c3)n2)cc1OC	NCI-H1703	cell growth or viability, ATP luminescence	72 h	32 nM
O=C1CCCCC1C1C2C=CC=CC1C(CCCCOC1CCCCO1)=C2 (stereo not shown)	U-937	cell growth or viability, flow cytometry	–	143 nM
COc1ccc(C=CC(=O)c2cccc([N+](=O)[O-])c2)cc1OC	J774	cell growth or viability, MTT	24 h	25 µg/mL
